pIC50: −log10 of the molar value. Activity calls are given as the source filed them. The calls are words filed in the database; no cut-off is given here.
Tests used:
[1] = Solubility of the compound in pH 5.5 sodium acetate buffer at 10 uM; conditions: pH 5.5, 10 µM
[2] = Cytotoxicity against mouse J774 cells assessed as reduction in cell viability after 72 hrs by alamar blue assay; type: cell-based
How it was run: (§1)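 H9c2 or J774 cells (1 x 10^4/well) in DMEM/10% FBS preincubated 24 h, then exposed 72 h to six concentrations (0.41 to 100 µM) in triplicate, DMSO under 1%. Viability by AlamarBlue, read after 6 h at 570/600 nm; CC50 from three independent experiments; gentian violet positive control.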

[3] = tested on: Trypanosoma cruzi; assay: Antitrypanosomal activity against bloodstream trypomastigote stage of Trypanosoma cruzi Y infected in monkey LLC-MK2 cells assessed as reduction in parasite motility measured after 24 hrs by neubauer chamber method; type: functional, organism-based; conditions: LLC-MK2, 24 h
How it was run: (§2)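 Y strain trypomastigotes from LLC-MK2 supernatants, 4x10^5/well, incubated 24 h at 37°C, 5% CO2 with five concentrations; viable parasites counted by motility in Neubauer chamber. Inhibition versus untreated cultures; IC50 by non-linear regression; benznidazole reference.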

[4] = Cytotoxicity against rat H9c2 cells assessed as reduction in cell viability after 72 hrs by alamar blue assay; type: cell-based
How it was run: as §1

[5] = biological target: Cruzipain (Trypanosoma cruzi) (UniProt P25779); assay: Inhibition of recombinant Trypanosoma cruzi cruzain at 10 uM preincubated for 10 mins followed by Z-FR-AMC substrate addition measured for 5 mins at 12 secs time interval by […] relative to control
Chain of Cruzipain (Trypanosoma cruzi) (P25779 123-467 limits assumed): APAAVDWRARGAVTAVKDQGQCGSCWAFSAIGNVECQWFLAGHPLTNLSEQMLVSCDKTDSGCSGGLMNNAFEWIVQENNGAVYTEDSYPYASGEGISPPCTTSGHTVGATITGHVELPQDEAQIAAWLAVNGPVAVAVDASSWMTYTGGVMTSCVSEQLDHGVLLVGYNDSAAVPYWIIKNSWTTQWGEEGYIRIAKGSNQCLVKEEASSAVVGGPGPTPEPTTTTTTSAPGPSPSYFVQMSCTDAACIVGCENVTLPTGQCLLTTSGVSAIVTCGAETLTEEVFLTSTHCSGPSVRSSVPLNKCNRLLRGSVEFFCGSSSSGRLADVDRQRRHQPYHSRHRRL
How it was run: (§3)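 Cruzain 0.5 nM in 0.1 M sodium acetate pH 5.5, 1 mM beta-mercaptoethanol, 0.01% Triton X-100, 25 °C; 10 min preincubation, then Z-FR-AMC 2.5 µM (Km 1 µM). Fluorescence (ex 340, em 440) read continuously 5 min; initial rates versus DMSO control. Screens at 10 µM, two independent runs in triplicate; IC50 from at least seven concentrations, four-parameter fit, at least two curves.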

[6] = biological target: Cruzipain (Trypanosoma cruzi, UniProt P25779); assay: Inhibition of recombinant Trypanosoma cruzi cruzain preincubated for 10 mins followed by Z-FR-AMC substrate addition measured for 5 mins at 12 secs time interval by flow cytometry relative to control
Chain of Cruzipain (P25779 whole entry): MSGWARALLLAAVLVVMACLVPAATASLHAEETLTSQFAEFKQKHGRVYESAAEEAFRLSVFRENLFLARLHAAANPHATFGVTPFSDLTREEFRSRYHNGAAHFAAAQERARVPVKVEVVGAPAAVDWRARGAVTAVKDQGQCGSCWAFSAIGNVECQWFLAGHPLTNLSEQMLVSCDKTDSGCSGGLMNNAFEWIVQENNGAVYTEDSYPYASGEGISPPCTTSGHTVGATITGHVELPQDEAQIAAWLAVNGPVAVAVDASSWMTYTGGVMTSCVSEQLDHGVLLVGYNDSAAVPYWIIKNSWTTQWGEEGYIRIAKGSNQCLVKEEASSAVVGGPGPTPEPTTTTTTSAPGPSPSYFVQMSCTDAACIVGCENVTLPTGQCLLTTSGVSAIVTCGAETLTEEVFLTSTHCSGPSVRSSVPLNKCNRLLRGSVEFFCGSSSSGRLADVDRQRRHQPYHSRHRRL
How it was run: as §3

[7] = Cytotoxicity against mouse J774 cells; type: cell-based
How it was run: as §1

[8] = tested on: Trypanosoma cruzi; assay: Antitrypanosomal activity against Trypanosoma cruzi Y trypomastigotes infected in mouse J774 cells measured after […] by contrast phase microscopic method; type: functional, organism-based
[9] = tested on: Trypanosoma cruzi; assay: Synergistic antitrypanosomal activity against bloodstream trypomastigote stage of Trypanosoma cruzi Y infected in monkey LLC-MK2 cells measured after 24 hrs in presence of benznidazole; type: functional
How it was run: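 Doubling dilutions of each drug alone or in fixed-ratio combinations tested on trypomastigotes by the 24 h motility assay; combination index by Chou-Talalay method and isobologram.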

[10] = tested on: Trypanosoma cruzi; assay: (§4) Antitrypanosomal activity against bloodstream trypomastigote stage of Trypanosoma cruzi Y infected in Balb/c mouse assessed as reduction in blood parasitaemia at 25 mg/kg, po qd administered for 5 consecutive days starting from day 5 post infection measured on day 8 post infection relative to control; type: functional; set-up: scale not given: the % may be the effect or the level left
How it was run: (§5)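 Female BALB/c mice (18-22 g, 6-8 weeks) infected i.p. with 10^4 Y strain bloodstream trypomastigotes in saline; six per group. From day 5, oral dosing once daily for 5 days; vehicle saline with 20% DMSO. Parasitaemia counted as motile parasites in 5 µL tail-vein blood; reduction = (vehicle mean − treated mean)/vehicle mean × 100. Mortality followed to 30 days post-treatment.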

[11] = tested on: Trypanosoma cruzi; assay: Antitrypanosomal activity against bloodstream trypomastigote stage of Trypanosoma cruzi Y assessed as induction of mitochondrial membrane potential loss at 0.4 to 0.8 uM measured after 24 hrs by Rho-123 staining based FACS analysis; type: functional, organism-based
How it was run: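 Trypomastigotes (1 x 10^7/mL) from LLC-MK2 culture supernatants, exposed 24 h at 37°C in DMEM with FBS; washed in PBS, stained 15 min with 5 µg/mL Rhodamine 123, washed, analysed immediately by flow cytometry; 10,000 events gated on trypomastigote region.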

[12] = tested on: Trypanosoma cruzi; assay: Antitrypanosomal activity against bloodstream trypomastigote stage of Trypanosoma cruzi Y infected in Balb/c mouse macrophages assessed as reduction in number of intracellular amastigotes measured after 3 days by hoeschst staining based confocal microscopic method; type: functional, organism-based
How it was run: (§6)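 BALB/c peritoneal macrophages (5x10^4/well) in DMEM/10% FBS, infected with trypomastigotes (10:1) for 2 h, washed, held 24 h, then treated 72 h (test at 8, 2, 0.5 µM; benznidazole 5 µM control). Formaldehyde-fixed, Hoechst-stained, imaged by confocal high-content microscopy for infected cells and amastigotes per 100 cells; six determinations; ANOVA with Bonferroni.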

[13] = tested on: Trypanosoma cruzi; assay: Induction of apoptosis in bloodstream trypomastigote stage of Trypanosoma cruzi Y assessed as late apoptotic cells at 0.4 uM measured after 24 hrs by Annexin V-FITC/propidium iodide staining based flow cytometry (reference value: 1.51%); type: functional
[14] = tested on: Trypanosoma cruzi; assay: Induction of apoptosis in bloodstream trypomastigote stage of Trypanosoma cruzi Y assessed as necrotic cells at 0.4 uM measured after 24 hrs by Annexin V-FITC/propidium iodide staining based flow cytometry (reference value: 0.5%); type: functional
[15] = tested on: Trypanosoma cruzi; assay: Induction of apoptosis in bloodstream trypomastigote stage of Trypanosoma cruzi Y assessed as viable cells at 0.4 uM measured after 24 hrs by Annexin V-FITC/propidium iodide staining based flow cytometry (reference value: 89.73%); type: functional
[16] = tested on: Trypanosoma cruzi; assay: Induction of apoptosis in bloodstream trypomastigote stage of Trypanosoma cruzi Y assessed as early apoptotic cells at 0.4 uM measured after 24 hrs by Annexin V-FITC/propidium iodide staining based flow cytometry (reference value: 8.25%); type: functional
[17] = tested on: Mus musculus; assay: Toxicity in Balb/c mouse infected with Trypanosoma cruzi Y trypomastigotes assessed as behavioral alteration at 25 mg/kg, po qd administered for 5 consecutive days starting from day 5 post infection; type: organism-based; conditions: in vivo
How it was run: as §5

[18] = Safety index, ratio of compound CC50 to gentian violet CC50 for cytotoxicity against mouse J774 cells; type: cell-based
How it was run: as §1

[19] = Safety index, ratio of compound CC50 to gentian violet CC50 for cytotoxicity against rat H9c2 cells; type: cell-based
How it was run: as §1

[20] = tested on: Trypanosoma cruzi; assay: Potency index, ratio of benznidazole IC50 to compound IC50 for antitrypanosomal activity against bloodstream trypomastigote stage of Trypanosoma cruzi Y infected in monkey LLC-MK2 cells; type: functional
How it was run: as §2

[21] = tested on: Trypanosoma cruzi; assay: Antitrypanosomal activity against bloodstream trypomastigote stage of Trypanosoma cruzi Y infected in Balb/c mouse macrophages assessed as reduction in number of infected cells measured after 3 days by hoeschst staining based confocal microscopic method; type: functional, organism-based
How it was run: as §6

[22] = tested on: Trypanosoma cruzi; assay: as §4, with “12” for “8”; type: functional; set-up: scale not given: the % may be the effect or the level left
How it was run: as §5

[23] = tested on: Trypanosoma cruzi; assay: Antitrypanosomal activity against bloodstream trypomastigote stage of Trypanosoma cruzi Y infected in Balb/c mouse assessed as protection against mouse mortality at 25 mg/kg, po qd administered for 5 consecutive days starting from day 5 post infection measured up to 30 days post treatment; type: functional, organism-based
How it was run: as §5

| solubility [1] | pIC50 [3] | inhibition [5] [%] | SMILES | CC50 at 72 h [2] [µM] | CC50 at 72 h [4] [µM] | further results |
| --- | --- | --- | --- | --- | --- | --- |
| Soluble | < 4.30 | 31 | C/C(=N\Nc1nc(-c2ccc(Cl)cc2)cs1)c1ccc(Cl)c(Cl)c1 | > 50 | > 50 | – |
| Soluble | 4.77 | 32 | C/C(=N\Nc1nc(-c2ccncc2)cs1)c1ccc(Cl)c(Cl)c1 | 39.8 | 41.9 | – |
| Soluble | 4.77 | 97 | C/C(=N\Nc1nc(C)cs1)c1ccc(Cl)c(Cl)c1 | 33.7 | 26.1 | pIC50 [6]: 6.22 |
| Soluble | 4.77 | 41 | COc1ccc(-c2csc(N/N=C(\C)c3ccc(Cl)c(Cl)c3)n2)cc1 | > 50 | > 50 | – |
| Soluble | < 4.30 | – | C/C(=N\Nc1nc(-c2ccc(Cl)c(Cl)c2)cs1)c1ccc(Cl)c(Cl)c1 | > 50 | > 50 | – |
| Soluble | < 4.30 | 44 | C/C(=N\Nc1nc(-c2ccc3ccccc3c2)cs1)c1ccc(Cl)c(Cl)c1 | > 50 | > 50 | – |
| Soluble | < 4.30 | – | C/C(=N\Nc1nc(-c2cccc([N+](=O)[O-])c2)cs1)c1ccc(Cl)c(Cl)c1 | > 50 | > 50 | – |
| Soluble | < 4.30 | 50 | C/C(=N\Nc1nc(CCl)cs1)c1ccc(Cl)c(Cl)c1 | > 50 | > 50 | – |
| Soluble | 4.72 | 74 | C/C(=N\Nc1nc(-c2ccc(Br)cc2)c(C)s1)c1ccc(Cl)c(Cl)c1 | > 50 | > 50 | – |
| Soluble | < 4.30 | 43 | C/C(=N\Nc1nc(-c2ccc(Br)cc2)cs1)c1ccc(Cl)c(Cl)c1 | > 50 | > 50 | – |
| Soluble | 5.22 | 38 | C/C(=N\Nc1nc(-c2ccc(Cl)c(Cl)c2Cl)cs1)c1ccc(Cl)c(Cl)c1 | 21.3 | 17 | – |
| Soluble | < 4.30 | 31 | C/C(=N\N=c1\scc(-c2ccccc2)n1-c1ccccc1)c1ccc(Cl)c(Cl)c1 | > 50 | > 50 | – |
| Soluble | 6.43 | 17 | C/C(=N\Nc1nc(-c2ccccn2)cs1)c1ccc(Cl)c(Cl)c1 | 10.1 | 10.2 | CI [9]: 0.37; Activity [10]: 54.6%; Activity [11]: Active; Activity [12]: Dose-dependent effect; Activity [13]: 7.13%; Activity [14]: 0.19%; Activity [15]: 74.62%; Activity [16]: 18.05%; Activity [17]: Non-Toxic; selectivity ratio [18]: 22; selectivity ratio [19]: 7; Ratio IC50 [20]: 28; Activity [21]: Dose-dependent effect; Activity [22]: 64.1%; Activity [23]: Active |

The remaining lines, values behind:

| SMILES | solubility [1] | pIC50 [3] | inhibition [5] [%] | CC50 at 72 h [2] [µM] | CC50 at 72 h [4] [µM] | further results |
| --- | --- | --- | --- | --- | --- | --- |
| C/C(=N\Nc1nc(-c2ccc([N+](=O)[O-])cc2)cs1)c1ccc(Cl)c(Cl)c1 | Soluble | < 4.30 | – | > 50 | > 50 | – |
| C/C(=N\N=c1\scc(-c2ccccc2)n1C)c1ccc(Cl)c(Cl)c1 | Soluble | < 4.30 | 12 | > 50 | > 50 | – |
| C/C(=N\N=C(\N)S)c1ccc(Cl)c(Cl)c1 | – | – | – | – | – | CC50 [7]: > 100 µM; pIC50 [8]: 5.15 |
| C/C(=N\Nc1nc(-c2ccc(C)cc2)cs1)c1ccc(Cl)c(Cl)c1 | Soluble | 4.32 | 75 | > 50 | > 50 | – |
| C/C(=N\Nc1nc(-c2ccccc2)c(C)s1)c1ccc(Cl)c(Cl)c1 | Soluble | 4.75 | 76 | > 50 | > 50 | – |
| C/C(=N\Nc1nc(-c2ccc(F)cc2)cs1)c1ccc(Cl)c(Cl)c1 | Soluble | < 4.30 | 32 | > 50 | > 50 | – |
| C/C(=N\Nc1nc(C)c(C)s1)c1ccc(Cl)c(Cl)c1 | Soluble | 4.98 | 84 | 41.8 | > 50 | pIC50 [6]: 5.05 |
| C/C(=N\Nc1nc(-c2ccc(-c3ccccc3)cc2)cs1)c1ccc(Cl)c(Cl)c1 | Soluble | < 4.30 | 44 | > 50 | > 50 | – |
| C/C(=N\Nc1nc(-c2ccccc2)cs1)c1ccc(Cl)c(Cl)c1 | Soluble | < 4.30 | 59 | > 50 | > 50 | – |
| CN(C)c1ccc(C(=C2C=CC(=[N+](C)C)C=C2)c2ccc(N(C)C)cc2)cc1 [GENTIAN VIOLET] | – | – | – | – | 1.5 | – |
| C/C(=N\Nc1nc(-c2ccc(Cl)cc2Cl)cs1)c1ccc(Cl)c(Cl)c1 | Soluble | < 4.30 | 35 | > 50 | > 50 | – |

Reference: ChEMBL document CHEMBL4138128, “Structural design, synthesis and pharmacological evaluation of thiazoles against Trypanosoma cruzi” (Eur J Med Chem, 2017)
